ChEMBL document CHEMBL2407071, “Exploring 4-substituted-2-thiazolylhydrazones from 2-, 3-, and 4-acetylpyridine as selective and reversible hMAO-B inhibitors” (Eur J Med Chem, 2013)

What was measured:
[1] = molecular target: T1, Amine oxidase [flavin-containing] A (Homo sapiens, UniProt P21397); test: Inhibition of recombinant human MAO-A assessed as oxidation of kynuramine to 4-hydroxyquinoline after 20 mins by spectrofluorometric analysis
T1 sequence (P21397 whole entry): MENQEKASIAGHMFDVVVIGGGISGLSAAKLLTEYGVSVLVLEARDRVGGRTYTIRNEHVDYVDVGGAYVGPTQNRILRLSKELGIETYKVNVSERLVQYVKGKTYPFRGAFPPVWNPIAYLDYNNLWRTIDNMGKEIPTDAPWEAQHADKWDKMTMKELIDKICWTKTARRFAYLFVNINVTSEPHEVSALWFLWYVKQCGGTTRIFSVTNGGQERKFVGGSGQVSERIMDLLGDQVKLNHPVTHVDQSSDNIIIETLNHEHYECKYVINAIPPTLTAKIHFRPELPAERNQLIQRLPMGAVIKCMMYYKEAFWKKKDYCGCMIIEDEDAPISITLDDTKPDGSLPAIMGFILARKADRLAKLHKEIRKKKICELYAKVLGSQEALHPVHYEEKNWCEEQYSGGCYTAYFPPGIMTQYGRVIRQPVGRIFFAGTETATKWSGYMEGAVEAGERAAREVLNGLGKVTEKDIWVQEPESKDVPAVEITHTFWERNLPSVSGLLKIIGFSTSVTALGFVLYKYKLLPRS
Procedure, shortened: (§1)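 Enzyme from insect-cell microsomes expressing recombinant human MAO-A or MAO-B, at 0.0075 mg protein/mL, in 100 mM potassium phosphate pH 7.4 made isotonic with 20.2 mM KCl, with 4% DMSO. Kynuramine was 45 µM for MAO-A and 30 µM for MAO-B. Inhibitor range 0-100 µM, six log-spaced concentrations. Incubated 20 min at 37 °C, stopped with 2N NaOH and centrifuged. 4-Hydroxyquinoline read by fluorescence (ex 310/em 400 nm) against a calibration curve. One-site competition fit; three experiments, mean ± SD.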

[2] = molecular target: T2, Amine oxidase [flavin-containing] B (Homo sapiens, UniProt P27338); test: Inhibition of recombinant human MAO-B assessed as oxidation of kynuramine to 4-hydroxyquinoline after 20 mins by spectrofluorometric analysis; procedure, shortened: as §1
T2 sequence (P27338 whole entry): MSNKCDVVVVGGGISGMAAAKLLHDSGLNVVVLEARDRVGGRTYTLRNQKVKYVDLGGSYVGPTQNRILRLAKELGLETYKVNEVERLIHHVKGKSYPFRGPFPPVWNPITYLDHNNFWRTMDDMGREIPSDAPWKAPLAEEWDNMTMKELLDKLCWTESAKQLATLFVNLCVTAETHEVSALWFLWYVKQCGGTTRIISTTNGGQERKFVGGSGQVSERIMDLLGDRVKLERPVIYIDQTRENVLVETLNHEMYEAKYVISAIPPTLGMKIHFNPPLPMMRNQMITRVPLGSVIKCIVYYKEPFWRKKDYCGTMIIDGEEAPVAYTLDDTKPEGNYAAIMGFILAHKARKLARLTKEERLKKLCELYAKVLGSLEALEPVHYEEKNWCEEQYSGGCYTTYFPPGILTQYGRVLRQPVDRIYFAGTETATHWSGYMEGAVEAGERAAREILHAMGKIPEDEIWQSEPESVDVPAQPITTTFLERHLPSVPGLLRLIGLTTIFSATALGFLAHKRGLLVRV

[3] = molecular target: T2, Amine oxidase [flavin-containing] B; test: Reversible inhibition of recombinant human MAO-B assessed as oxidation of kynuramine to 4-hydroxyquinoline at IC50 to 2 times IC50 up to 60 mins by spectrofluorometric analysis; conditions: 1 h
[4] = molecular target: T2, Amine oxidase [flavin-containing] B; test: Mixed type inhibition of recombinant human MAO-B using kynuramine as substrate by Lineweaver-Burk plot analysis
[5] = molecular target: T2, Amine oxidase [flavin-containing] B; test: Competitive inhibition of recombinant human MAO-B using kynuramine as substrate by Lineweaver-Burk plot analysis

In the case of `C/C(=N\Nc1nc(-c2ccccc2)cs1)c1cccnc1`, the IC50 ([1]; read-out: IC50) is reported as 21.3 µM and the IC50 ([2]; read-out: IC50) is reported as 0.944 µM.

`CCOC(=O)c1csc(N/N=C(\C)c2cccnc2)n1` was tested, and the “inhibition (INH)” value [3] was “Active”, the IC50 ([1]; read-out: IC50) was 6.57 µM and the “inhibition (INH)” value [4] was “Active”. The IC50 ([2]; read-out: IC50) was 0.0722 µM.

With `C/C(=N\Nc1nc(C)cs1)c1ccccn1` the IC50 [1] was “Not Active” and the IC50 [2] was “Not Active”.

`CCOC(=O)c1csc(N/N=C(\C)c2ccncc2)n1` was tested, and the “inhibition (INH)” value [3] was “Active”, the IC50 ([1]; read-out: IC50) was 6.63 µM and the “inhibition (INH)” value [5] was “Active”. For the same compound, the IC50 ([2]; read-out: IC50) was 0.127 µM.

In the case of `C/C(=N/Nc1nc(-c2ccccc2)cs1)c1ccncc1`, the “inhibition (INH)” value [3] is reported as “Active”, the IC50 ([1]; read-out: IC50) is reported as 2.67 µM and the “inhibition (INH)” value [5] is reported as “Active”. For the same compound, the IC50 ([2]; read-out: IC50) was 0.013 µM.

`C/C(=N\Nc1nc(C)cs1)c1cccnc1` was tested, and the IC50 ([1]; read-out: IC50) was 6.91 µM and the IC50 ([2]; read-out: IC50) was 13.6 µM.

`C/C(=N\Nc1nc(-c2ccccc2)cs1)c1ccccn1` gave an IC50 ([1]; read-out: IC50) of 16.6 µM and an IC50 ([2]; read-out: IC50) of 3.84 µM.

With `CCOC(=O)c1csc(N/N=C(\C)c2ccccn2)n1` the IC50 [1] was “Not Active” and the IC50 [2] was “Not Active”.

In the case of `C/C(=N/Nc1nc(C)cs1)c1ccncc1`, the IC50 [1] is reported as “Not Active” and the IC50 [2] is reported as “Not Active”.
